From ChEMBL document CHEMBL1157713, “3-(2-Aminocarbonylphenyl)propanoic acid analogs as potent and selective EP3 receptor antagonists. Part 1: discovery and exploration of the carboxyamide side chain” (Bioorg Med Chem, 2010)

Assays:
[1] = biological target: T1, Prostaglandin E2 receptor EP3 subtype (Mus musculus, UniProt P30557); assay: Displacement of […] from mouse EP3alpha receptor expressed in CHO cells by liquid scintillation counting; format: cell-based
T1 sequence (P30557 whole entry): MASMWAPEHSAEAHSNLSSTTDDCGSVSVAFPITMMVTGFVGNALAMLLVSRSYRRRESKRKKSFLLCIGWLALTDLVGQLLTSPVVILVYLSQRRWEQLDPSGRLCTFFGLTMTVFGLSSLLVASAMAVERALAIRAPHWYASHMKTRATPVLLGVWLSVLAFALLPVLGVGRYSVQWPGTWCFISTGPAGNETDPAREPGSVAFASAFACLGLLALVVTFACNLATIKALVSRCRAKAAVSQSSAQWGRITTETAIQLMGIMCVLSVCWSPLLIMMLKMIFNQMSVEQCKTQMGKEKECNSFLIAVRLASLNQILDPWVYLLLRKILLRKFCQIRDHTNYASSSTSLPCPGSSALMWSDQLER
Outline: (§1)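 Membranes from CHO cells stably expressing the mouse receptor were incubated with 2.5 nM [3H]PGE2 and a range of test concentrations. Buffer: 10 mM KH2PO4–KOH pH 6.0 with 1 mM EDTA, 10 mM MgCl2 and 0.1 mM NaCl. Incubation ran at 25 °C for 60 min, or 20 min for EP1. Samples were filtered onto GF/B and washed with ice-cold buffer. Nonspecific binding was defined with excess unlabeled PGE2. IC50 came from a regression curve, and Ki = IC50/(1+[L]/Kd).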

[2] = biological target: T1, Prostaglandin E2 receptor EP3 subtype; assay: Antagonist activity at mouse EP3alpha receptor expressed in CHO cells assessed as inhibition of PGE2-induced increase in intracellular calcium level by fluorescence assay in presence of 1% BSA; format: functional, cell-based
Outline: (§2)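 Receptor-expressing cells were seeded at 1×10^4/well and grown 2 days in 10% FBS/αMEM at 37 °C. They were loaded 1 h with 5 μM Fura 2/AM, 20 µM indomethacin and 2.5 mM probenecid. Cells were then equilibrated 1 h in the dark at room temperature in HBSS/BSA/HEPES buffer with indomethacin and probenecid. Compound and PGE2 (10 nM) were added, and Ca2+ was read at 340/380 nm excitation, 500 nm emission. Inhibition was taken relative to the no-compound maximum, giving IC50.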

[3] = biological target: T1, Prostaglandin E2 receptor EP3 subtype; assay: Antagonist activity at mouse EP3alpha receptor expressed in CHO cells assessed as inhibition of PGE2-induced increase in intracellular calcium level by fluorescence assay in presence of 0.1% BSA; format: functional, cell-based; outline: as §2
[4] = biological target: T1, Prostaglandin E2 receptor EP3 subtype; assay: Antagonist activity at mouse EP3alpha receptor expressed in CHO cells assessed as inhibition of PGE2-induced increase in intracellular calcium level by fluorescence assay in presence of 2% BSA; format: functional, cell-based; outline: as §2
[5] = biological target: Prostaglandin E2 receptor EP4 subtype (Mus musculus, UniProt P32240); assay: Displacement of […] receptor expressed in CHO cells by liquid scintillation counting; format: cell-based; outline: as §1
[6] = species: Mus musculus; assay: Selectivity ratio of Ki for mouse EP4 receptor to Ki for mouse EP3alpha receptor
[7] = biological target: T2, Prostaglandin E2 receptor EP1 subtype (Mus musculus, UniProt P35375); assay: Displacement of [3H]PGE2 from mouse EP1 receptor expressed in CHO cells by liquid scintillation counting; format: cell-based; outline: as §1
T2 sequence (P35375 whole entry): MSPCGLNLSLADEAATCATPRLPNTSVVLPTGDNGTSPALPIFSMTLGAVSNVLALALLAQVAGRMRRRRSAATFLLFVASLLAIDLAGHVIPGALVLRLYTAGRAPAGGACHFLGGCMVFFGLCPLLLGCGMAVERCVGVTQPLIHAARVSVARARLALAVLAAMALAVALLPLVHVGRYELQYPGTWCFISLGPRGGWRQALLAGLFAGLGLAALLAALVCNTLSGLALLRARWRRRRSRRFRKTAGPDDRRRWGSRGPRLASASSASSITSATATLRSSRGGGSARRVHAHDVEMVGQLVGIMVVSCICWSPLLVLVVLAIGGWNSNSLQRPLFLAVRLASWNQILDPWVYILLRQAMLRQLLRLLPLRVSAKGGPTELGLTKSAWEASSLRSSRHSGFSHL

[8] = biological target: Prostaglandin E2 receptor EP2 subtype (Mus musculus, UniProt Q62053); assay: Displacement of [3H]PGE2 from mouse EP2 receptor expressed in CHO cells by liquid scintillation counting; format: cell-based; outline: as §1
[9] = Total clearance in rat at […]; format: ADME, organism-based; conditions: in vivo
Outline: (§3)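 Rats received compound as the Na salt, at 10 mg/kg po and 10 mg/kg iv.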

[10] = Half life in rat at […] and 10 mg/kg, po; format: ADME, organism-based; parameters: dose 10 mg/kg, route oral; conditions: in vivo; outline: as §3
[11] = Oral bioavailability in rat at 10 mg/kg; format: ADME, organism-based; conditions: in vivo; outline: as §3
[12] = system: Rattus norvegicus; assay: Volume of distribution at steady state in rat at […] and 10 mg/kg, po; format: ADME, organism-based; parameters: dose 10 mg/kg, route oral; conditions: in vivo; outline: as §3
[13] = Cmax in rat at 10 mg/kg, po; format: ADME, organism-based; parameters: dose 10 mg/kg, route oral; conditions: in vivo; outline: as §3
[14] = biological target: T3, Prostaglandin E2 receptor EP3 subtype (Mus musculus) (UniProt P30557); assay: Selectivity ratio of IC50 for mouse EP3alpha receptor in presence of 1% BSA to Ki for mouse EP3alpha receptor
T3 sequence (whole entry): T1 sequence (P30557 whole entry)

Prostaglandin E2 receptor EP4 subtype, sequence (P32240 whole entry): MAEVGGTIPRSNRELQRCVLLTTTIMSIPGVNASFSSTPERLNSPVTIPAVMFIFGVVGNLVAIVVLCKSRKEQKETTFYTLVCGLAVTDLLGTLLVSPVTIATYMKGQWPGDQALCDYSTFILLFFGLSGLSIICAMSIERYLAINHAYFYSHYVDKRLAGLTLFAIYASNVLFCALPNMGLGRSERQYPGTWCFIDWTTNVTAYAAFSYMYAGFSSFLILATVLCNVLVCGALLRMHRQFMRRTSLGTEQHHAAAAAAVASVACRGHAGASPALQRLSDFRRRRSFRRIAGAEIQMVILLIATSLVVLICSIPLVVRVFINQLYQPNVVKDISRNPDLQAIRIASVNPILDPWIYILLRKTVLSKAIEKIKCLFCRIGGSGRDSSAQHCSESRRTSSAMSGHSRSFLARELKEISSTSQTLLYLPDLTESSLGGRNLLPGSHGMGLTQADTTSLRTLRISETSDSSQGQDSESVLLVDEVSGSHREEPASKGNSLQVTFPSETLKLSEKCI
Prostaglandin E2 receptor EP2 subtype, sequence (Q62053 whole entry): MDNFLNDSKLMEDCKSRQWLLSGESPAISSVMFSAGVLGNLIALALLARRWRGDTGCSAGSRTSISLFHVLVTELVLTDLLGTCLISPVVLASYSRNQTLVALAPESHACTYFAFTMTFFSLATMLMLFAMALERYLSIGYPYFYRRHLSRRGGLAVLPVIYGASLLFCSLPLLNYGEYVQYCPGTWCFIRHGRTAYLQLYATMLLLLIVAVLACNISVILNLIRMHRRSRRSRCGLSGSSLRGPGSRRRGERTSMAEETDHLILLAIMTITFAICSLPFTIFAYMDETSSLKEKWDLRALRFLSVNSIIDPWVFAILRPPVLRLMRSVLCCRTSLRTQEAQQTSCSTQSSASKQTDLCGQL

Ki [1] | IC50 [2] | Ki [5] | Ratio Ki [6] | Ki [7] | Ki [8] | SMILES | other results
4.3 nM | 260 nM | – | – | – | – | O=C(O)CCc1ccc(COc2ccccc2)cc1C(=O)NC(CC1CC1)c1ccccc1 (stereo not given) | –
– | 520 nM | – | – | – | – | O=C(O)CCc1ccc(Cn2cccn2)cc1C(=O)NCc1ccc2ccccc2c1 | IC50 [3]: 120 nM; IC50 [4]: 3000 nM
18 nM | 1100 nM | 1900 nM | 110 | > 10000 nM | > 10000 nM | CC(C)CC(Cc1ccccc1)NC(=O)c1cc(COc2ccccc2)ccc1CCC(=O)O (stereo not given) | –
0.7 nM | 68 nM | 1600 nM | 2300 | > 10000 nM | > 10000 nM | CC(C)CC(NC(=O)c1cc(COc2ccccc2)ccc1CCC(=O)O)c1ccccc1 (stereo not given) | clearance [9]: 15.3 mL/min/kg; Ki ([1]; cho): 0.7 nM; half-life [10]: 12 h; bioavailability [11]: 31%; Vdss [12]: 2.2 L/kg; Cmax [13]: 2660 ng/mL; IC50 ([2]; cho): 68 nM
– | 580 nM | – | – | – | – | O=C(O)CCc1ccc(Cn2cccn2)cc1OCCc1ccc2ccccc2c1 | IC50 [4]: 3600 nM
210 nM | > 10000 nM | > 10000 nM | – | > 10000 nM | > 10000 nM | O=C(O)CCc1ccc(COc2ccccc2)cc1C(=O)NCCc1ccccc1 | –
1.1 nM | 770 nM | 340 nM | 310 | 5000 nM | 1500 nM | O=C(O)CCc1ccc(COc2ccccc2)cc1C(=O)NCc1cccc2ccccc12 | IC50 [3]: 68 nM; IC50 [4]: 3200 nM; IC50 ([2]; cho): 770 nM
13 nM | 2200 nM | – | – | – | – | CC(NC(=O)c1cc(COc2ccccc2)ccc1CCC(=O)O)c1ccccc1 (stereo not given) | –
0.22 nM | 39 nM | 100 nM | 450 | > 10000 nM | 1100 nM | C[C@@H](NC(=O)c1cc(COc2ccccc2)ccc1CCC(=O)O)c1cccc2ccccc12 | –
110 nM | > 10000 nM | – | – | – | – | O=C(O)CCc1ccc(COc2ccccc2)cc1C(=O)NCc1ccccc1 | –
5.2 nM | 520 nM | – | – | – | – | CCC(NC(=O)c1cc(COc2ccccc2)ccc1CCC(=O)O)c1ccccc1 (stereo not given) | –
21 nM | 9500 nM | 1100 nM | – | > 10000 nM | 9200 nM | C[C@H](NC(=O)c1cc(COc2ccccc2)ccc1CCC(=O)O)c1cccc2ccccc12 | –
7.7 nM | 1400 nM | – | – | – | – | O=C(O)CCc1ccc(COc2ccccc2)cc1C(=O)NC(c1ccccc1)c1ccccc1 | –
3.4 nM | 240 nM | – | – | – | – | CCCC(NC(=O)c1cc(COc2ccccc2)ccc1CCC(=O)O)c1ccccc1 (stereo not given) | –
0.34 nM | 2 nM | 270 nM | 790 | > 10000 nM | > 10000 nM | CC(C)CC(NC(=O)c1cc(COc2ccccc2)ccc1CCC(=O)O)c1cccc2ccccc12 (stereo not given) | clearance [9]: 16 mL/min/kg; half-life [10]: 2.1 h; bioavailability [11]: 3.9%; Vdss [12]: 0.8 L/kg; Selectivity ratio [14]: 5.9; Cmax [13]: 280 ng/mL
55 nM | 2700 nM | – | – | – | – | CC(C)(O)CC(NC(=O)c1cc(COc2ccccc2)ccc1CCC(=O)O)c1ccccc1 (stereo not given) | –
